The text below walks through data of ChEMBL document CHEMBL1133105, “Antimalarial, antitrypanosomal, and antileishmanial activities and cytotoxicity of bis(9-amino-6-chloro-2-methoxyacridines): influence of the linker” (J Med Chem, 2000).

The test system of the first assay is Leishmania infantum. The assay can be described thus: Percentage of activity against Leishmania infantum at 12.5 uM Concentration; Toxic upon mouse primary peritoneal macrophages. Type of assay: functional, organism-based.
Settings: not given
In outline:
(§1)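 Starch-stimulated mouse peritoneal macrophages, 30 000/well, infected after 24 h with spleen-derived L. infantum amastigotes (10:1) together with 2-fold drug dilutions (12.5–1.56 µM). Incubated 7 days at 37 °C, 5% CO2. Wright-stained slides scored microscopically as % reduction of total parasite load or of infected macrophages. Uninfected treated cultures judged microscopically for macrophage toxicity.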
For the molecule `COc1ccc2nc3cc(Cl)ccc3c(NCCCN(CCCNc3c4ccc(Cl)cc4nc4ccc(OC)cc34)C(=O)CCN3CCNCC3)c2c1`, the Cytotoxicity entry was “Toxic”.

On to `COc1ccc2nc3cc(Cl)ccc3c(NCCCN(CCCNc3c4ccc(Cl)cc4nc4ccc(OC)cc34)C(=O)C(CNC(=O)OCC3c4ccccc4-c4ccccc43)NC(=O)OC(C)(C)C)c2c1` (configuration not stated), for which the Cytotoxicity result was “Toxic”.

The test system of a further assay is Trypanosoma brucei. Put plainly: Percentage of activity against Trypanosoma brucei at 1.56 uM. The assay is classed as functional.
Settings: not given
In a few lines:
(§2)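 Bloodstream-form T. brucei in HMI-9 medium, 10 000 parasites/well, exposed to 12.5, 6.25, 3.13 and 1.56 µM drug for 4 days. Read-out is % inhibition of parasite multiplication. Macrophage toxicity judged on mouse primary peritoneal macrophages.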
In the case of `COc1ccc2nc3cc(Cl)ccc3c(NCCCN(CCCNc3c4ccc(Cl)cc4nc4ccc(OC)cc34)C(=O)CCN3CCNCC3)c2c1`, the “Percent inhibition of parasite multiplication” value was 95%.

Take `COc1ccc2nc3cc(Cl)ccc3c(NCCCN(CCCNc3c4ccc(Cl)cc4nc4ccc(OC)cc34)C(=O)C(CNC(=O)OCC3c4ccccc4-c4ccccc43)NC(=O)OC(C)(C)C)c2c1` (configuration not stated): the “Percent inhibition of parasite multiplication” value turned out to be 100%.

A further assay has as its system Trypanosoma cruzi. Put plainly: Percentage of activity against Trypanosoma cruzi at 12.5 uM; Toxic upon mouse primary peritoneal macrophages. Type of assay: functional, organism-based.
Settings: not given
In outline:
(§3)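 Mouse peritoneal macrophages, 30 000/well, infected after 24 h with about 100 000 T. cruzi trypomastigotes per well plus 2-fold drug dilutions (12.5–1.56 µM). Incubated 4 days at 37 °C, 5% CO2. Methanol-fixed, Giemsa-stained and scored microscopically as % reduction of total parasite load (free trypomastigotes plus intracellular amastigotes) versus untreated controls.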
In the case of `COc1ccc2nc3cc(Cl)ccc3c(NCCCN(CCCNc3c4ccc(Cl)cc4nc4ccc(OC)cc34)C(=O)C(CNC(=O)OCC3c4ccccc4-c4ccccc43)NC(=O)OC(C)(C)C)c2c1` (configuration not stated), the Cytotoxicity result was “Toxic”.

In another assay the test system is MRC5. Put plainly: Cytotoxicity on MRC-5 cells at 25 uM. Type of assay: functional. Particulars: Homo sapiens. In a few lines:
(§4)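 MRC-5 human diploid embryonic lung cells seeded at 5 000/well, washed after 24 h, then given 2-fold drug dilutions (25, 12.5, 6.25, 3.13 µM) in RPMI + 5% FCS, final DMSO below 0.5%. Incubated 7 days at 37 °C, 5% CO2. MTT colorimetric read-out, scored as % reduction of absorbance at 540 nm versus untreated controls.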
As for `COc1ccc2nc3cc(Cl)ccc3c(NCCCN(CCCNc3c4ccc(Cl)cc4nc4ccc(OC)cc34)C(=O)CCN3CCNCC3)c2c1`, the cytotoxicity at 25 µM worked out at 15%.

In turn, `COc1ccc2nc3cc(Cl)ccc3c(NCCCN(CCCNc3c4ccc(Cl)cc4nc4ccc(OC)cc34)C(=O)C(CNC(=O)OCC3c4ccccc4-c4ccccc43)NC(=O)OC(C)(C)C)c2c1` (configuration not stated) registered a cytotoxicity at 25 µM of 68%.

In a further assay the test system is Trypanosoma cruzi. The assay can be described thus: Percentage of activity against Trypanosoma cruzi at 3.13 uM.
Settings: not given
Type of assay: functional. In a few lines: as §3
Consider `COc1ccc2nc3cc(Cl)ccc3c(NCCCN(CCCNc3c4ccc(Cl)cc4nc4ccc(OC)cc34)C(=O)CCN3CCNCC3)c2c1`, for which the “Reduction of T. cruzi parasite load” value came out at 0%.

Regarding `COc1ccc2nc3cc(Cl)ccc3c(NCCCN(CCCNc3c4ccc(Cl)cc4nc4ccc(OC)cc34)C(=O)C(CNC(=O)OCC3c4ccccc4-c4ccccc43)NC(=O)OC(C)(C)C)c2c1` (configuration not stated), the “Reduction of T. cruzi parasite load” value was found to be 20%.

In another assay the test system is MRC5. Put plainly: Cytotoxicity on MRC-5 cells at 6.25 uM. Type of assay: functional. As to conditions: Homo sapiens. In outline: as §4
Turning to `COc1ccc2nc3cc(Cl)ccc3c(NCCCN(CCCNc3c4ccc(Cl)cc4nc4ccc(OC)cc34)C(=O)CCN3CCNCC3)c2c1`, the cytotoxicity at 6.25 µM turned out to be 0%.

The molecule `COc1ccc2nc3cc(Cl)ccc3c(NCCCN(CCCNc3c4ccc(Cl)cc4nc4ccc(OC)cc34)C(=O)C(CNC(=O)OCC3c4ccccc4-c4ccccc43)NC(=O)OC(C)(C)C)c2c1` (configuration not stated) displayed a cytotoxicity at 6.25 µM of 57%.

Another assay has as its system Leishmania infantum. Put plainly: Percentage of activity against Leishmania infantum at 3.13 uM. Type of assay: functional.
Settings: not given
In a few lines:
as §1
Turning to `COc1ccc2nc3cc(Cl)ccc3c(NCCCN(CCCNc3c4ccc(Cl)cc4nc4ccc(OC)cc34)C(=O)CCN3CCNCC3)c2c1`, the “Percent antileishmanial activity (reduction of parasite load)” value stood at 0%.

For `COc1ccc2nc3cc(Cl)ccc3c(NCCCN(CCCNc3c4ccc(Cl)cc4nc4ccc(OC)cc34)C(=O)C(CNC(=O)OCC3c4ccccc4-c4ccccc43)NC(=O)OC(C)(C)C)c2c1` (configuration not stated), the “Percent antileishmanial activity (reduction of parasite load)” value is 70%.

In a further assay the test system is Trypanosoma cruzi. The assay can be described thus: Percentage of activity against Trypanosoma cruzi at 6.25 uM Concentration.
Settings: not given
Type of assay: functional. In a few lines:
as §3
On to `COc1ccc2nc3cc(Cl)ccc3c(NCCCN(CCCNc3c4ccc(Cl)cc4nc4ccc(OC)cc34)C(=O)CCN3CCNCC3)c2c1`, for which the “Reduction of T. cruzi parasite load” value is on record as 0%.

Turning to `COc1ccc2nc3cc(Cl)ccc3c(NCCCN(CCCNc3c4ccc(Cl)cc4nc4ccc(OC)cc34)C(=O)C(CNC(=O)OCC3c4ccccc4-c4ccccc43)NC(=O)OC(C)(C)C)c2c1` (configuration not stated), the “Reduction of T. cruzi parasite load” value amounted to 90%.

For another assay, the system named is Trypanosoma brucei. Put plainly: Percentage of activity against Trypanosoma brucei at 3.13 uM. Type of assay: functional.
Settings: not given
In outline: as §2
`COc1ccc2nc3cc(Cl)ccc3c(NCCCN(CCCNc3c4ccc(Cl)cc4nc4ccc(OC)cc34)C(=O)CCN3CCNCC3)c2c1` showed a Parasite growth inhibition of 99%.

`COc1ccc2nc3cc(Cl)ccc3c(NCCCN(CCCNc3c4ccc(Cl)cc4nc4ccc(OC)cc34)C(=O)C(CNC(=O)OCC3c4ccccc4-c4ccccc43)NC(=O)OC(C)(C)C)c2c1` (configuration not stated) showed a Parasite growth inhibition of 100%.

The test system of the next assay is Leishmania infantum. Put plainly: Percentage of activity against Leishmania infantum 6.25 uM. The assay is classed as functional.
Settings: not given
In outline:
as §1
With `COc1ccc2nc3cc(Cl)ccc3c(NCCCN(CCCNc3c4ccc(Cl)cc4nc4ccc(OC)cc34)C(=O)CCN3CCNCC3)c2c1`, the “Antileishmanial activity (% reduction of parasite load)” value worked out at 0%.

On to `COc1ccc2nc3cc(Cl)ccc3c(NCCCN(CCCNc3c4ccc(Cl)cc4nc4ccc(OC)cc34)C(=O)C(CNC(=O)OCC3c4ccccc4-c4ccccc43)NC(=O)OC(C)(C)C)c2c1` (configuration not stated), for which the “Antileishmanial activity (% reduction of parasite load)” value came to 95%.

In the next assay the test system is Trypanosoma cruzi. The assay can be described thus: Percentage of activity against Trypanosoma cruzi at 12.5 uM. Type of assay: functional.
Settings: not given
In a few lines: as §3
As for `COc1ccc2nc3cc(Cl)ccc3c(NCCCN(CCCNc3c4ccc(Cl)cc4nc4ccc(OC)cc34)C(=O)CCN3CCNCC3)c2c1`, the “T. cruzi parasite load reduction” value was 90%.

A further assay deals with Plasmodium falciparum. The assay can be described thus: In vitro sensitivity for Plasmodium falciparum FcB1R. The assay is classed as functional, organism-based.
Settings: not given
In a few lines: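 Asynchronous P. falciparum cultures in human erythrocytes (0.5% parasitemia, 1% haematocrit) exposed to serially diluted drug for 24 h at 37 °C. [3H]hypoxanthine (0.5 µCi/well) then added for a further 24 h. Uptake compared with drug-free controls on the same plate. IC50 taken from the concentration–response curve, averaged over independent experiments. DMSO ≤0.1%.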
As usually defined, the IC50 is the midpoint of a concentration-inhibition curve. A high value points to lower potency. As to `COc1ccc2nc3cc(Cl)ccc3c(NCCCN(CCCNc3c4ccc(Cl)cc4nc4ccc(OC)cc34)C(=O)CCN3CCNCC3)c2c1`, the half-inhibitory concentration (IC50) was above 500 nM.

On to `COc1ccc2nc3cc(Cl)ccc3c(NCCCN(CCCNc3c4ccc(Cl)cc4nc4ccc(OC)cc34)C(=O)C(CNC(=O)OCC3c4ccccc4-c4ccccc43)NC(=O)OC(C)(C)C)c2c1` (configuration not stated), for which inhibition was half-maximal at 71 nM (IC50).

A further assay deals with MRC5. Put plainly: Cytotoxicity on MRC-5 cells at 3.13 uM. Type of assay: functional. As to conditions: Homo sapiens. In outline:
as §4
Turning to `COc1ccc2nc3cc(Cl)ccc3c(NCCCN(CCCNc3c4ccc(Cl)cc4nc4ccc(OC)cc34)C(=O)CCN3CCNCC3)c2c1`, the cytotoxicity at 3.13 µM was 0%.

In turn, `COc1ccc2nc3cc(Cl)ccc3c(NCCCN(CCCNc3c4ccc(Cl)cc4nc4ccc(OC)cc34)C(=O)C(CNC(=O)OCC3c4ccccc4-c4ccccc43)NC(=O)OC(C)(C)C)c2c1` (configuration not stated) showed a cytotoxicity at 3.13 µM of 55%.

Another assay deals with Leishmania infantum. The assay can be described thus: Percentage of activity against Leishmania infantum at 1.56 uM. Type of assay: functional.
Settings: not given
In a few lines: as §1
As to `COc1ccc2nc3cc(Cl)ccc3c(NCCCN(CCCNc3c4ccc(Cl)cc4nc4ccc(OC)cc34)C(=O)CCN3CCNCC3)c2c1`, the “Antileishmanial activity (% reduction of parasite load)” value came to 0%.

Take `COc1ccc2nc3cc(Cl)ccc3c(NCCCN(CCCNc3c4ccc(Cl)cc4nc4ccc(OC)cc34)C(=O)C(CNC(=O)OCC3c4ccccc4-c4ccccc43)NC(=O)OC(C)(C)C)c2c1` (configuration not stated): the “Antileishmanial activity (% reduction of parasite load)” value is 20%.

In a further assay the test system is Trypanosoma cruzi. Put plainly: Percentage of activity against Trypanosoma cruzi at 1.56 uM.
Settings: not given
Type of assay: functional. In a few lines:
as §3
Molecule `COc1ccc2nc3cc(Cl)ccc3c(NCCCN(CCCNc3c4ccc(Cl)cc4nc4ccc(OC)cc34)C(=O)CCN3CCNCC3)c2c1` displayed a Parasite load reduction of 0%.

For `COc1ccc2nc3cc(Cl)ccc3c(NCCCN(CCCNc3c4ccc(Cl)cc4nc4ccc(OC)cc34)C(=O)C(CNC(=O)OCC3c4ccccc4-c4ccccc43)NC(=O)OC(C)(C)C)c2c1` (configuration not stated), the Parasite load reduction is reported as 0%.

The next assay concerns Trypanosoma brucei. The assay can be described thus: Percentage of activity against Trypanosoma brucei at 6.25 uM. Type of assay: functional.
Settings: not given
In outline:
as §2
On to `COc1ccc2nc3cc(Cl)ccc3c(NCCCN(CCCNc3c4ccc(Cl)cc4nc4ccc(OC)cc34)C(=O)CCN3CCNCC3)c2c1`, for which the “Inhibition of parasite multiplication” value worked out at 100%.

For `COc1ccc2nc3cc(Cl)ccc3c(NCCCN(CCCNc3c4ccc(Cl)cc4nc4ccc(OC)cc34)C(=O)C(CNC(=O)OCC3c4ccccc4-c4ccccc43)NC(=O)OC(C)(C)C)c2c1` (configuration not stated), the “Inhibition of parasite multiplication” value is recorded as 100%.

The subject of a further assay is MRC5. The assay can be described thus: Cytotoxicity on MRC-5 cells at 12.5 uM. The assay is classed as functional. As to conditions: Homo sapiens. In outline:
as §4
`COc1ccc2nc3cc(Cl)ccc3c(NCCCN(CCCNc3c4ccc(Cl)cc4nc4ccc(OC)cc34)C(=O)CCN3CCNCC3)c2c1` registered a cytotoxicity at 12.5 µM of 0%.

As for `COc1ccc2nc3cc(Cl)ccc3c(NCCCN(CCCNc3c4ccc(Cl)cc4nc4ccc(OC)cc34)C(=O)C(CNC(=O)OCC3c4ccccc4-c4ccccc43)NC(=O)OC(C)(C)C)c2c1` (configuration not stated), the cytotoxicity at 12.5 µM was determined as 60%.
